Measurements taken from ChEMBL document CHEMBL3785064, “Cylindrofridins A-C, Linear Cylindrocyclophane-Related Alkylresorcinols from the Cyanobacterium Cylindrospermum stagnale” (J Nat Prod, 2016).
In brackets after ≈: the same amount, converted by molar mass.

Legend:
Staphylococcus aureus = assay: Antibacterial activity against methicillin-resistant Staphylococcus aureus isolate 1 B690208 after 24 hrs; format: functional; conditions: isolate 1 B690208, 24 h
Procedure, shortened: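 MIC determined against MRSA; vancomycin and fusidic acid served as positive controls.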

Streptococcus pneumoniae = assay: Antibacterial activity against Streptococcus pneumoniae ATCC 49619 after 24 hrs; format: functional; conditions: ATCC 49619, 24 h
Escherichia coli = assay: Antibacterial activity against Escherichia coli isolate 13 V676803 after 24 hrs; format: functional; conditions: isolate 13 V676803, 24 h
Klebsiella pneumoniae = assay: Antibacterial activity against Klebsiella pneumoniae isolate 18 B224106 after 24 hrs; format: functional; conditions: isolate 18 B224106, 24 h
Pseudomonas aeruginosa = assay: Antibacterial activity against Pseudomonas aeruginosa isolate 22 V143708 after 24 hrs; format: functional; conditions: isolate 22 V143708, 24 h
HaCaT = assay: Cytotoxicity against human HaCaT cells by Cell titre-blue assay; format: cell-based
Procedure, shortened: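 Nontumorigenic human keratinocyte HaCaT cells were tested with mitoxantrone as the positive control, and results are reported as IC50 in μM.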

Structure (SMILES) | MIC (Staphylococcus aureus) [µM] | MIC (Streptococcus pneumoniae) [µM] | MIC (Escherichia coli) [µM] | MIC (Klebsiella pneumoniae) [µM] | MIC (Pseudomonas aeruginosa) [µM] | IC50 (HaCaT) [µM]
CCCCC(Cl)CCCC[C@H](C)[C@@H](OC(C)=O)c1cc(O)c([C@@H](CCCC)CCCC[C@H](C)[C@@H](OC(C)=O)c2cc(O)cc(O)c2)c(O)c1 (some centres undefined) | > 71 | > 71 | > 71 | > 71 | > 71 | 25
CCCCC(Cl)CCCC[C@H](C)[C@@H](O)c1cc(O)c([C@@H](CCCC)CCCC[C@H](C)[C@@H](OC(C)=O)c2cc(O)cc(O)c2)c(O)c1 (some centres undefined) | > 75 | > 75 | > 75 | > 75 | > 75 | 25
CCCCC(Cl)CCCC[C@H](C)[C@@H](OC(C)=O)c1cc(O)cc(O)c1 (some centres undefined) | 8.6 (≈ 3.19 µg/mL) | 17 (≈ 6.31 µg/mL) | > 135 | > 135 | > 135 | 100
CCCC[C@H]1CCCC[C@H](C)[C@@H](O)c2cc(O)c(c(O)c2)[C@@H](CCCC)CCCC[C@H](C)[C@@H](OC(C)=O)c2cc(O)c1c(O)c2 | 0.1 (≈ 0.0627 µg/mL) | 0.3 (≈ 0.188 µg/mL) | > 80 | > 80 | > 80 | 2.9
CCCC[C@H]1CCCC[C@H](C)[C@@H](OC(C)=O)c2cc(O)c(c(O)c2)[C@@H](CCCC)CCCC[C@H](C)[C@@H](OC(C)=O)c2cc(O)c1c(O)c2 | 0.9 (≈ 0.602 µg/mL) | 2.4 (≈ 1.61 µg/mL) | > 75 | > 75 | > 75 | 11
CN[C@@H](CC(C)C)C(=O)N[C@H]1C(=O)N[C@@H](CC(N)=O)C(=O)N[C@H]2C(=O)N[C@H]3C(=O)N[C@H](C(=O)N[C@@H](C(=O)O)c4cc(O)cc(O)c4-c4cc3ccc4O)[C@H](O)c3ccc(c(Cl)c3)Oc3cc2cc(c3O[C@H]2O[C@@H](CO)[C@H](O)[C@@H](O)[C@@H]2O[C@@H]2C[C@@](C)(N)[C@@H](O)[C@@H](C)O2)Oc2ccc(cc2Cl)[C@H]1O |  | 3.8 (≈ 5.51 µg/mL) |  |  |  | 
CCCC[C@H]1CCCC[C@H](C)[C@@H](O)c2cc(O)c(c(O)c2)[C@@H](CCCC)CCCC[C@H](C)[C@@H](O)c2cc(O)c1c(O)c2 [CYLINDROCYCLOPHANE A] | 0.1 (≈ 0.0585 µg/mL) | 0.3 (≈ 0.175 µg/mL) | > 85 | > 85 | > 85 | 5
CC(=O)O[C@H]1C[C@@]2(C)[C@@H](C[C@@H](O)[C@H]3[C@@]4(C)CC[C@@H](O)[C@@H](C)[C@@H]4CC[C@@]32C)/C1=C(\CCC=C(C)C)C(=O)O [FUSIDIC ACID] | 1.4 (≈ 0.723 µg/mL) |  |  |  |  | 
O=C1c2c(O)ccc(O)c2C(=O)c2c(NCCNCCO)ccc(NCCNCCO)c21 [MITOXANTRONE] |  |  |  |  |  | 3.9
